Measured values as given in ChEMBL document CHEMBL1124296, “Molecular basis for bleomycin amplification: conformational and stereoelectronic effects in unfused amplifiers” (J Med Chem, 1988).

tested on: Calf thymus DNA; experiment: Binding constant to DNA measured spectrophotometrically; format: nucleic-acid assay; details: Bos taurus
In short: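 Calf thymus DNA, stripped of residual protein and dialyzed into PIPES 00 buffer (0.01 M PIPES, 0.001 M EDTA, NaOH to pH 7.00, [Na⁺] 0.019 M). DNA-P concentration was read at 260 nm with ε 6600 M⁻¹ cm⁻¹. Equilibrium binding constants were obtained spectrophotometrically by an earlier-reported procedure.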

Row | K | Compound
1 | 10100 M⁻¹ | CN(C)CCSc1nccc(-c2cccn2C)n1
2 | 18700 M⁻¹ | CN(C)CCSc1nccc(-c2cccs2)n1
3 | 3400 M⁻¹ | CN(C)CCOc1nccc(-c2cccs2)n1
4 | 48000 M⁻¹ | Cc1cnc(SCCN(C)C)nc1-c1cccs1
5 | 13700 M⁻¹ | CSc1cc(-c2cccs2)nc(NCCN(C)C)n1
6 | 3000 M⁻¹ | CN(C)CCOc1cccc(-c2ccccc2)c1
7 | 3000 M⁻¹ | CN(C)CCOc1ccc(-c2ccccc2)cc1
8 | 3000 M⁻¹ | Cc1ccnc(-c2cc(COCCN(C)C)ccn2)c1
9 | 4400 M⁻¹ | CN(C)CCNc1nccc(-c2cccs2)n1

Second part, the compound before the results:

Row | Compound | K
10 | Cc1cc(-c2cccs2)nc(SCCN(C)C)n1 | 24800 M⁻¹
11 | CN(C)CCSc1nccc(-c2nccs2)n1 | 9250 M⁻¹
12 | CN(C)CCSc1nccc(-c2ccco2)n1 | 3500 M⁻¹
13 | CSc1nc(NCCN(C)C)cc(-c2cccs2)n1 | 6800 M⁻¹
14 | CN(C)CCNc1nccc(-c2nccs2)n1 | 3900 M⁻¹
15 | CN(C)CCOc1ccccc1-c1ccccc1 | 3000 M⁻¹
16 | CN(C)CCSc1nccc(-c2ccccc2)n1 | 8600 M⁻¹
